The text below walks through data of ChEMBL document CHEMBL1131453, “Design of N-acylprolyltyrosine "tripeptoid" analogues of neurotensin as potential atypical antipsychotic agents” (J Med Chem, 1998).

One series concerns Mus musculus. In words: Compound was tested in vivo for its ability to antagonize apomorphine-induced climbing response in mice upon intraperitoneal administration. It counts as functional. To be noted: ip. The procedure, abridged: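 C57BL/6 male mice, 22–25 g, adapted 1 h in wire mesh cages. Compound in saline with 3% Tween 80 given ip 15 min before apomorphine 5.0 mg/kg sc (in saline with 0.1% ascorbic acid). Climbing scored 0–4 every 2 min, 30 readings, from 15 min after apomorphine. Totals are expressed as % of vehicle control. ED50 with 95% confidence limits by log-dose linear regression, 8–16 mice per dose.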

In series [1] the test system is Rattus norvegicus. Nature of the series: Compound was tested in vivo for its ability to antagonize extrapolatory behavior impairment induced by DOPA in rats upon intraperitoneal administration. In kind it is functional. To be noted: ip. Summed up:
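Outbred albino male rats, 180–200 g, placed in a water-plunged cylinder (22 °C) and must dive under its edge within 2 min; non-escapers discarded. A day later, Madopar (100 mg/kg L-DOPA + 25 mg/kg benserazide in 3% Tween 80) is given ip 60 min before testing. Compound in saline + 3% Tween 80 is given ip 10 min before Madopar. Successful escapes are recorded. ED50 with 95% confidence limits by linear regression, eight rats per dose.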

The subject of series [2] is Rattus norvegicus. Nature of the series: Compound was tested in vivo for its ability to induce catalepsy in rats upon intraperitoneal administration. In kind it is functional. To be noted: ip. Summed up:
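Adult outbred male rats, 200–250 g, dosed ip with compound in saline containing 3% Tween 80. Forepaws placed on a bar 7 cm high (Morpurgo apparatus) at 0.5, 1.0, 1.5 and 2 h. Bar time scored 0–3, tested twice per session at 2-min intervals. Scores are given as percent of the maximal cumulative score (15).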

Series [3] can be described thus: Acute toxicity on male outbred albino mice upon intraperitoneal administration. To be noted: mouse, in vivo, ip. The procedure, abridged: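 Male outbred albino mice (Moscow region), 20–25 g, housed five per cage with free food and water at 21–22 °C, 40–50% humidity, 12/12 h light/dark. Single ip injection at doses up to 500–1000 mg/kg. Surviving animals were counted 2, 24 and 48 h after injection.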

As usually defined, the ED50 is the midpoint of the dose-response relation. By LD50 is commonly meant the dose expected to kill half of the subjects tested.

SMILES strings stand for the structures. Peptide text beside a SMILES is read from it. * marks the point of attachment. Nonanoyl = CCCCCCCCC(=O)*; Hexanoyl = CCCCCC(=O)*; Pentanoyl = CCCCC(=O)*

Molecule `CCCCC(=O)N1CCC[C@H]1C(=O)N[C@@H](Cc1ccc(O)cc1)C(N)=O` (Pentanoyl-Pro-Tyr-NH2) came in with an ED50 with Mus musculus of 3.2 mg/kg.

Turning to `NC(=O)[C@H](Cc1ccc(O)cc1)NC(=O)[C@@H]1CCCN1C(=O)Cc1ccccc1`, the ED50 in the series with Mus musculus is 2.2 mg/kg; with Rattus norvegicus [1], 1.5 mg/kg; in the series with Rattus norvegicus [2], greater than 1000 mg/kg. The LD50 in series [3] is greater than 1000 mg/kg.

As for `O=C(CCCN1CCC(O)(c2ccc(Cl)cc2)CC1)c1ccc(F)cc1` [HALOPERIDOL], the ED50 with Mus musculus was 0.1 mg/kg; in the series on Rattus norvegicus [1], 0.14 mg/kg; in the series with Rattus norvegicus [2] it was 0.5 mg/kg. Further, the 50% lethal dose (LD50) in series [3] came out at 35 mg/kg.

Take `NC(=O)[C@H](Cc1ccc(O)cc1)NC(=O)[C@H]1CCCN1`: the 50% effect level with Mus musculus (ED50) was put at a dose of 3.6 mg/kg.

`CC(C)(C)OC(=O)N1CCC[C@H]1C(=O)N[C@@H](Cc1ccc(O)cc1)C(N)=O` gave an ED50 in the series on Mus musculus of 2.5 mg/kg.

As to `NC(=O)[C@@H](Cc1ccc(O)cc1)NC(=O)[C@@H]1CCCN1C(=O)Cc1ccccc1`, the ED50 with Mus musculus is greater than 8 mg/kg.

With `NC(=O)[C@H](Cc1ccc(O)cc1)NC(=O)[C@@H]1CCCN1`, the values for the ED50 in the series on Mus musculus, in the series with Rattus norvegicus [1] and in the series on Rattus norvegicus [2] were 3.4 mg/kg, 1.6 mg/kg and greater than 500 mg/kg, respectively. Further, in series [3], the LD50 was greater than 500 mg/kg.

`CC(C)(C)OC(=O)N1CCC[C@@H]1C(=O)N[C@@H](Cc1ccc(O)cc1)C(N)=O` came in with an ED50 with Mus musculus of 0.4 mg/kg.

As for `CCN1CCC[C@H]1CNC(=O)c1cc(S(N)(=O)=O)ccc1OC` [LEVOSULPIRIDE], the ED50 in the series with Mus musculus was 17.5 mg/kg; in the series with Rattus norvegicus [1] it was 16.5 mg/kg; in the series with Rattus norvegicus [2], greater than 120 mg/kg. For the same molecule, the LD50 in series [3] was 250 mg/kg.

In turn, `NC(=O)[C@@H](Cc1ccc(O)cc1)NC(=O)[C@@H]1CCCN1` had an ED50 in the series with Mus musculus greater than 16 mg/kg.

For `CCCCCC(=O)N1CCC[C@H]1C(=O)N[C@@H](Cc1ccc(O)cc1)C(N)=O` (Hexanoyl-Pro-Tyr-NH2), the ED50 in the series on Mus musculus was 0.5 mg/kg; in the series on Rattus norvegicus [1], 0.4 mg/kg; in the series with Rattus norvegicus [2], greater than 500 mg/kg. Moreover, in series [3], the LD50 was greater than 500 mg/kg.

As to `CCN1CCC[C@H]1CNC(=O)c1c(OC)ccc(Br)c1OC` [REMOXIPRIDE], the results for the ED50 in the series on Mus musculus, in the series with Rattus norvegicus [1] and in the series on Rattus norvegicus [2] were 1.2 mg/kg, 0.31 mg/kg and 8.7 mg/kg, respectively. Further, in series [3], the LD50 came out at 302 mg/kg.

For `CN1CCN(C2=Nc3cc(Cl)ccc3Nc3ccccc32)CC1` [CLOZAPINE], the 50% effective dose (ED50) in the series with Rattus norvegicus [1] is 20 mg/kg; in the series with Rattus norvegicus [2], greater than 32 mg/kg.

Consider `CCCCCCCCC(=O)N1CCC[C@H]1C(=O)N[C@@H](Cc1ccc(O)cc1)C(N)=O` (Nonanoyl-Pro-Tyr-NH2), for which it took a dose of 0.5 mg/kg to reach the 50% effect level in the series with Mus musculus (ED50).

Regarding `NC(=O)[C@H](Cc1ccc(O)cc1)NC(=O)[C@H]1CCCN1C(=O)Cc1ccccc1`, the ED50 in the series with Mus musculus turned out to be 4.9 mg/kg.
